Test results published in ChEMBL document CHEMBL1671759, “Thr202Ala in thyA is a marker for the Latin American Mediterranean lineage of the Mycobacterium tuberculosis complex rather than para-aminosalicylic acid resistance” (2010).
Activity calls are given as the source filed them.

Experiments:
[1] = system: Mycobacterium tuberculosis; assay: Antimicrobial activity against Mycobacterium tuberculosis H37Rv 9679/00 harboring thyA Thr202Ala single nucleotide polymorphism grown in 7H9 broth assessed as decrease in bacterial growth at 0.125 to 2 ug/ml by spectrophotometry; assay type: functional, organism-based
Outline: (§1)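 PAS growth curves in 7H9 broth with OADC (10%) and Tween 80 (0.05%), 37°C, rolling device. PAS was added at OD600 0.1 to 0, 0.13, 0.25, 0.5, 1.0 and 2.0 mg/liter. OD600 was read daily for 9 consecutive days, in triplicate. Curves are means of three independent experiments.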

[2] = system: Mycobacterium tuberculosis; assay: Antimicrobial activity against Mycobacterium tuberculosis Haarlem 9532/03 harboring thyA Thr202Ala single nucleotide polymorphism grown in Lowenstein-Jensen medium; assay type: functional
Outline: (§2)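 PAS MIC by conventional susceptibility testing on Löwenstein-Jensen medium at 0.063, 0.13, 0.25, 0.5 and 1.0 mg/liter PAS. Strains were drawn from the reference collection and cultivated at the Borstel Supranational Reference Laboratory.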

[3] = system: Mycobacterium tuberculosis; assay: Antimicrobial activity against Mycobacterium tuberculosis LAM 7968/03 harboring thyA Thr202Ala single nucleotide polymorphism grown in Lowenstein-Jensen medium; assay type: functional; outline: as §2
[4] = system: Mycobacterium tuberculosis; assay: Antimicrobial activity against Mycobacterium tuberculosis LAM 8885/05 harboring thyA Thr202Ala single nucleotide polymorphism grown in Lowenstein-Jensen medium; assay type: functional; outline: as §2
[5] = system: Mycobacterium tuberculosis; assay: Antimicrobial activity against Mycobacterium tuberculosis Beijing 1934/03 harboring thyA Thr202Ala single nucleotide polymorphism grown in Lowenstein-Jensen medium; assay type: functional; outline: as §2
[6] = system: Mycobacterium tuberculosis; assay: Antimicrobial activity against Mycobacterium tuberculosis H37Rv 9679/00 harboring thyA Thr202Ala single nucleotide polymorphism grown in Lowenstein-Jensen medium; assay type: functional; outline: as §2
[7] = system: Mycobacterium tuberculosis; assay: Antimicrobial activity against Mycobacterium tuberculosis LAM 7968/03 harboring thyA Thr202Ala single nucleotide polymorphism grown in 7H9 broth assessed as decrease in bacterial growth at 0.125 to 2 ug/ml by spectrophotometry; assay type: functional, organism-based; outline: as §1
[8] = system: Mycobacterium tuberculosis; assay: Antimicrobial activity against Mycobacterium tuberculosis LAM 8885/05 harboring thyA Thr202Ala single nucleotide polymorphism grown in 7H9 broth assessed as decrease in bacterial growth at 0.125 to 2 ug/ml by spectrophotometry; assay type: functional, organism-based; outline: as §1
[9] = system: Mycobacterium tuberculosis; assay: Antimicrobial activity against Mycobacterium tuberculosis Haarlem 9532/03 harboring thyA Thr202Ala single nucleotide polymorphism grown in 7H9 broth assessed as decrease in bacterial growth at 0.125 to 2 ug/ml by spectrophotometry; assay type: functional, organism-based; outline: as §1
[10] = system: Mycobacterium tuberculosis; assay: Antimicrobial activity against Mycobacterium tuberculosis Beijing 1934/03 harboring thyA Thr202Ala single nucleotide polymorphism grown in 7H9 broth assessed as decrease in bacterial growth at 0.125 to 2 ug/ml by spectrophotometry; assay type: functional, organism-based; outline: as §1

Nc1ccc(C(=O)O)c(O)c1 [AMINOSALICYLIC ACID]
0.5 ng/mL: MIC [2] | MIC [3] | MIC [4] | MIC [5] | MIC [6]
active: Activity [1] | Activity [7] | Activity [8] | Activity [9] | Activity [10]
